# Measured values as given in ChEMBL document CHEMBL5385915 (J Med Chem, 2024).
# System: Mycobacterium tuberculosis
# Assay: Antitubercular activity against multidrug-resistant Mycobacterium tuberculosis 08/00483E assessed as inhibition of bacterial growth measured for 7 days by REMA analysis
# Assay type: functional
# Conditions: 168 h, time 7 day
# Method in brief: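 REMA: 2-fold dilutions in CMM MOD2 medium, wells inoculated at 1×10^6 CFU/mL, 7 days at 37 °C with 200 rpm agitation; resazurin (0.02% w/v in PBS pH 7.4, 5% Tween 80) then 6 h at room temperature; OD570 vs vehicle; MIC99 by modified Gompertz function; three biological replicates.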
compound,measurement,value
FC(F)(F)c1cc([C@H]2C[C@@H](CN3CCCC3)N2Cc2ccccc2Br)cc(C(F)(F)F)c1 (racemic),MIC99,16.8 µM
